From article PMC4681580 (Journal of immunology (Baltimore, Md. : 1950), 2015)
Positions count from the first letter of the chain named. Primed or numbered codes have the meaning given here. No end group written: not given here. FITC′ = fluorescein isothiocyanate

Assays:
[1] = target: T1, rTAP1/TAP2a(E218M) (Rattus norvegicus, UniProt P36370+P36372, E218M); assay: Peptide transport assay, E218M mutant; format: biochemical; conditions: FITC-labeled peptide 1 μM, 37 °C, 5 min, with or without 5 mM ATP
T1 sequence (P36370 1-725): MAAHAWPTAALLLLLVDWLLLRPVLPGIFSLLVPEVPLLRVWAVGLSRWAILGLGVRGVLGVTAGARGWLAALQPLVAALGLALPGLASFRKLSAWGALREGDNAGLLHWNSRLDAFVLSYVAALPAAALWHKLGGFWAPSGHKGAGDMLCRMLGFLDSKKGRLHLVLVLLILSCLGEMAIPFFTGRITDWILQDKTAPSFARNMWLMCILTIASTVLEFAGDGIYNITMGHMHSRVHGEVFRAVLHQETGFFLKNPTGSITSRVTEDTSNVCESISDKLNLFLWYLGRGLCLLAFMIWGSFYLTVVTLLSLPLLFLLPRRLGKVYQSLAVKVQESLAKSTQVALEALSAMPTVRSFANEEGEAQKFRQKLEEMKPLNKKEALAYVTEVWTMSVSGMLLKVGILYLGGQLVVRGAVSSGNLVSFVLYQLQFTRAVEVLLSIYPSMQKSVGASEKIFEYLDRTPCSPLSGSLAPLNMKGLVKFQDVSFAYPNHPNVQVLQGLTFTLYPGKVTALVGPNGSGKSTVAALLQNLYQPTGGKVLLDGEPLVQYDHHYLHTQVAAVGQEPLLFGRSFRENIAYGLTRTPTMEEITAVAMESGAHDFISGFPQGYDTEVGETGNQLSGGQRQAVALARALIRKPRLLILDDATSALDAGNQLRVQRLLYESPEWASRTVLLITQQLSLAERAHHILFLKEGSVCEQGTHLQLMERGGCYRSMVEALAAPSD
T1 sequence (P36372 1-703 E218M): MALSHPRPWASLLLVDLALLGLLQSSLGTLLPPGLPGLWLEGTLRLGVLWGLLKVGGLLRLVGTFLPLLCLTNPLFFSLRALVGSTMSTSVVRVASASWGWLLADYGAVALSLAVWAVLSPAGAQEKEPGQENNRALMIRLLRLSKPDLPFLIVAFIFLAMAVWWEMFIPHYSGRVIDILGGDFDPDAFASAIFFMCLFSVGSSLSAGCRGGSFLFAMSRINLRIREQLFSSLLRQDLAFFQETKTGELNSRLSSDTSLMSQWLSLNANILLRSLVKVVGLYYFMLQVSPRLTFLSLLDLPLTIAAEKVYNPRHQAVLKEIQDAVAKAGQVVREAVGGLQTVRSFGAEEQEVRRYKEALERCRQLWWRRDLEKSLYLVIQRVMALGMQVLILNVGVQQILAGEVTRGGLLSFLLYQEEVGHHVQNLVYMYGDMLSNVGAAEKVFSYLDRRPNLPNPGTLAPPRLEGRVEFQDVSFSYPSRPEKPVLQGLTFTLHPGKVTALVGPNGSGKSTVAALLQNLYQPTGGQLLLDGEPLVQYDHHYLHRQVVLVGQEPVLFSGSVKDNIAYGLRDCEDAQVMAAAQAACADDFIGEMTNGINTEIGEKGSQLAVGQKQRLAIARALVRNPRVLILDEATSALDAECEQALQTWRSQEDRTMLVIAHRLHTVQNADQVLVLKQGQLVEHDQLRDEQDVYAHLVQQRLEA
Outline: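 Sf21 cells were grown to confluence and infected with baculoviruses (MOI 5–20) expressing His-tagged rTAP1 and Flag-tagged rTAP2 variants; microsomes were made after 72 h. Lysis was in 1% NP40, and glycosylated peptide was recovered on Con A-Sepharose. Fluorescence was read in triplicate to give +ATP/−ATP ratios, normalized to wild type (100%) and TAP-free microsomes (0%). Paired two-tailed t-tests were applied.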

[2] = target: T2, rTAP1/TAP2a (wild type) (Rattus norvegicus, UniProt P36370+P36372); assay: Competitive inhibition of TC6R crosslinking, wild type TAP; format: binding
T2 sequence (P36370 1-725): T1 sequence (P36370 1-725)
T2 sequence (P36372 1-703): T1 sequence (P36372 1-703 E218M) with M218E
Outline: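 Rat TAP1/TAP2a expressed in baculovirus-infected Sf21 microsomes. Microsomes were incubated with 1 μM FITC-lysine peptide with Cys at position 6, plus unlabeled competitor peptide, on ice for 10 min in PBS pH 7.4. BMOE was added (0.2 mM final) for 10 min at room temperature and quenched with 10 mM DTT. Products were resolved by SDS-PAGE and fluorescence imaged at 520 nm.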

[3] = target: T3, rTAP1/TAP2a(E218M/Q262R/S265P/L266F) (rat) (UniProt P36370); assay: cross-linking
T3 sequence (P36370 1-725 with E218M Q262R S265P L266F, looked up): T1 sequence (P36370 1-725)
T3 sequence (P36372 1-703 with E218M Q262R S265P L266F, looked up): T1 sequence (P36372 1-703 E218M) with Q262R, S265P, L266F

[4] = target: T4, rTAP1/TAP2a(E218M) (rat) (UniProt P36370); assay: cross-linking
T4 sequence (P36370 1-725 with E218M, looked up): T1 sequence (P36370 1-725)
T4 sequence (P36372 1-703 with E218M, looked up): T1 sequence (P36372 1-703 E218M)

[5] = target: T5, wild type rat TAP1/TAP2a complex (rat) (UniProt P36370); assay: cross-linking
T5 sequence (P36370 whole entry, looked up): T1 sequence (P36370 1-725)
T5 sequence (P36372 whole entry, looked up): T1 sequence (P36372 1-703 E218M) with M218E

With TVDNK*TAYV the “effect of mutation on transport efficiency versus wild type” value [1] was “did not significantly affect”.

With RYWANATKSR [RR] the IC50 [2] was 300 nM.

TVDNK(FITC′)CAYV [TVDNK*CAYV (TC6V), FITC-labeled] showed a Kd [3] of 107 nM, a Kd [4] of 339 nM and a Kd [5] of 417 nM.

With TVDNKTAYR […, unlabeled competitor peptide] the IC50 [5] was greater than 2000 nM.

Molecule TVDNK(FITC′)CAYR [TVDNK*CAYR (TC6R), FITC-labeled] has a Kd [5] of 187 nM.
